Measurements: ChEMBL document CHEMBL1153921, “Design, synthesis, and biological evaluation of novel 1-(1H-1,2,4-triazole-1-yl)-2-(2,4-difluorophenyl)-3-substituted benzylamino-2-propanols” (2009)
Converted amounts (≈) assume the structure as drawn.

Assays:
Format in all cases: functional
Aspergillus fumigatus = assay: Antimicrobial activity against Aspergillus fumigatus by micro-broth dilution method
How it was run: (§1)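 Clinical isolates. Tested by broth microdilution in 96-well plates following NCCLS M27-A2. MIC80, the minimum concentration inhibiting growth by 80%, was recorded. Marketed reference antifungals were included as positive controls.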

Candida albicans = assay: Antimicrobial activity against Candida albicans by micro-broth dilution method
How it was run: (§2)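 ATCC standard strains. Broth microdilution in 96-well plates following NCCLS M27-A2 (reference broth dilution method for yeasts). Endpoint is MIC80, the lowest concentration giving 80% growth inhibition. Marketed reference antifungals ran alongside as positive controls.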

Pichia kudriavzevii = assay: Antimicrobial activity against Candida krusei by micro-broth dilution method; how it was run: as §1
Candida tropicalis = assay: Antimicrobial activity against Candida tropicalis by micro-broth dilution method; how it was run: as §1
Trichophyton rubrum = assay: Antimicrobial activity against Trichophyton rubrum by micro-broth dilution method; how it was run: as §1
Candida parapsilosis = assay: Antimicrobial activity against Candida parapsilosis by micro-broth dilution method; settings: Lodderomyces parapsilosis; how it was run: as §1
Nannizzia gypsea = assay: Antimicrobial activity against Microsporum gypseum by micro-broth dilution method; how it was run: as §1
Cryptococcus neoformans = assay: Antimicrobial activity against Cryptococcus neoformans by micro-broth dilution method; how it was run: as §2

Row | SMILES | MIC80 (Aspergillus fumigatus) | MIC80 (Candida albicans) | MIC80 (Pichia kudriavzevii) | MIC80 (Candida tropicalis) | MIC80 (Trichophyton rubrum) | MIC80 (Candida parapsilosis) | MIC80 (Nannizzia gypsea) | MIC80 (Cryptococcus neoformans)
1 | CCCCN(Cc1ccccc1F)CC(O)(Cn1cncn1)c1ccc(F)cc1F (centres undefined) | 16 µg/mL (≈ 38.2 µM) | 0.0625 µg/mL (≈ 0.149 µM) | 0.25 µg/mL (≈ 0.597 µM) | 0.25 µg/mL (≈ 0.597 µM) | 1 µg/mL (≈ 2.39 µM) | 0.25 µg/mL (≈ 0.597 µM) | 0.25 µg/mL (≈ 0.597 µM) | 0.25 µg/mL (≈ 0.597 µM)
2 | CC(C)N(Cc1ccc(Cl)cc1)CC(O)(Cn1cncn1)c1ccc(F)cc1F (centres undefined) | 1 µg/mL (≈ 2.38 µM) | 0.0625 µg/mL (≈ 0.148 µM) | 0.0625 µg/mL (≈ 0.148 µM) | 0.25 µg/mL (≈ 0.594 µM) | 0.25 µg/mL (≈ 0.594 µM) | 0.0625 µg/mL (≈ 0.148 µM) | 0.0625 µg/mL (≈ 0.148 µM) | 0.25 µg/mL (≈ 0.594 µM)
3 | CCCCN(Cc1ccc(Cl)cc1)CC(O)(Cn1cncn1)c1ccc(F)cc1F (centres undefined) | > 64 µg/mL | 1 µg/mL (≈ 2.3 µM) | 1 µg/mL (≈ 2.3 µM) | 1 µg/mL (≈ 2.3 µM) | 1 µg/mL (≈ 2.3 µM) | 1 µg/mL (≈ 2.3 µM) | 1 µg/mL (≈ 2.3 µM) | 1 µg/mL (≈ 2.3 µM)
4 | CC(C)N(Cc1cccc(Cl)c1)CC(O)(Cn1cncn1)c1ccc(F)cc1F (centres undefined) | > 64 µg/mL | 0.0156 µg/mL (≈ 0.0371 µM) | 0.25 µg/mL (≈ 0.594 µM) | 1 µg/mL (≈ 2.38 µM) | 0.25 µg/mL (≈ 0.594 µM) | 0.25 µg/mL (≈ 0.594 µM) | 1 µg/mL (≈ 2.38 µM) | 1 µg/mL (≈ 2.38 µM)
5 | CCCN(Cc1ccc(F)cc1)CC(O)(Cn1cncn1)c1ccc(F)cc1F (centres undefined) | > 64 µg/mL | 0.0625 µg/mL (≈ 0.155 µM) | 0.0625 µg/mL (≈ 0.155 µM) | 0.25 µg/mL (≈ 0.618 µM) | 1 µg/mL (≈ 2.47 µM) | 0.0625 µg/mL (≈ 0.155 µM) | 0.0039 µg/mL (≈ 0.00964 µM) | 0.0625 µg/mL (≈ 0.155 µM)
6 | CCCN(Cc1ccc(CC)cc1)CC(O)(Cn1cncn1)c1ccc(F)cc1F (centres undefined) | > 64 µg/mL | 0.0156 µg/mL (≈ 0.0376 µM) | 1 µg/mL (≈ 2.41 µM) | 0.25 µg/mL (≈ 0.603 µM) | 1 µg/mL (≈ 2.41 µM) | 0.25 µg/mL (≈ 0.603 µM) | 0.25 µg/mL (≈ 0.603 µM) | 1 µg/mL (≈ 2.41 µM)
7 | CCCN(Cc1cccc(Cl)c1)CC(O)(Cn1cncn1)c1ccc(F)cc1F (centres undefined) | > 64 µg/mL | 0.0625 µg/mL (≈ 0.148 µM) | 0.25 µg/mL (≈ 0.594 µM) | 0.25 µg/mL (≈ 0.594 µM) | 4 µg/mL (≈ 9.5 µM) | 0.25 µg/mL (≈ 0.594 µM) | 0.0625 µg/mL (≈ 0.148 µM) | 0.25 µg/mL (≈ 0.594 µM)
8 | CC(C)N(Cc1ccccc1F)CC(O)(Cn1cncn1)c1ccc(F)cc1F (centres undefined) | > 64 µg/mL | 0.0625 µg/mL (≈ 0.155 µM) | 0.25 µg/mL (≈ 0.618 µM) | 0.25 µg/mL (≈ 0.618 µM) | 1 µg/mL (≈ 2.47 µM) | 0.0625 µg/mL (≈ 0.155 µM) | 0.0625 µg/mL (≈ 0.155 µM) | 0.25 µg/mL (≈ 0.618 µM)
9 | CCc1ccc(CN(CC(O)(Cn2cncn2)c2ccc(F)cc2F)C(C)C)cc1 (centres undefined) | > 64 µg/mL | 0.0625 µg/mL (≈ 0.151 µM) | 1 µg/mL (≈ 2.41 µM) | 1 µg/mL (≈ 2.41 µM) | 1 µg/mL (≈ 2.41 µM) | 1 µg/mL (≈ 2.41 µM) | 0.25 µg/mL (≈ 0.603 µM) | 1 µg/mL (≈ 2.41 µM)

Continued, values first:

Row | MIC80 (Aspergillus fumigatus) | MIC80 (Candida albicans) | MIC80 (Pichia kudriavzevii) | MIC80 (Candida tropicalis) | MIC80 (Trichophyton rubrum) | MIC80 (Candida parapsilosis) | MIC80 (Nannizzia gypsea) | MIC80 (Cryptococcus neoformans) | SMILES
10 | 64 µg/mL (≈ 148 µM) | 0.0156 µg/mL (≈ 0.0362 µM) | 0.0625 µg/mL (≈ 0.145 µM) | 0.25 µg/mL (≈ 0.579 µM) | 0.25 µg/mL (≈ 0.579 µM) | 0.0625 µg/mL (≈ 0.145 µM) | 0.0156 µg/mL (≈ 0.0362 µM) | 0.25 µg/mL (≈ 0.579 µM) | CC(C)N(Cc1ccc([N+](=O)[O-])cc1)CC(O)(Cn1cncn1)c1ccc(F)cc1F (centres undefined)
11 | > 64 µg/mL | 0.0625 µg/mL (≈ 0.156 µM) | 0.25 µg/mL (≈ 0.624 µM) | 0.0625 µg/mL (≈ 0.156 µM) | 0.25 µg/mL (≈ 0.624 µM) | 0.0625 µg/mL (≈ 0.156 µM) | 0.0156 µg/mL (≈ 0.039 µM) | 0.0625 µg/mL (≈ 0.156 µM) | CCCCN(Cc1ccccc1)CC(O)(Cn1cncn1)c1ccc(F)cc1F (centres undefined)
12 | > 64 µg/mL | 1 µg/mL (≈ 2.3 µM) | 1 µg/mL (≈ 2.3 µM) | 0.25 µg/mL (≈ 0.575 µM) | 1 µg/mL (≈ 2.3 µM) | 0.25 µg/mL (≈ 0.575 µM) | 0.25 µg/mL (≈ 0.575 µM) | 0.25 µg/mL (≈ 0.575 µM) | CCCCN(Cc1ccccc1Cl)CC(O)(Cn1cncn1)c1ccc(F)cc1F (centres undefined)
13 | 4 µg/mL (≈ 8.6 µM) | 0.0039 µg/mL (≈ 0.00838 µM) | 0.25 µg/mL (≈ 0.537 µM) | 0.0625 µg/mL (≈ 0.134 µM) | 0.0625 µg/mL (≈ 0.134 µM) | 0.0625 µg/mL (≈ 0.134 µM) | 0.0156 µg/mL (≈ 0.0335 µM) | 0.25 µg/mL (≈ 0.537 µM) | CC(C)N(Cc1ccc(Br)cc1)CC(O)(Cn1cncn1)c1ccc(F)cc1F (centres undefined)
14 | > 64 µg/mL | 0.0625 µg/mL (≈ 0.156 µM) | 0.0625 µg/mL (≈ 0.156 µM) | 0.0625 µg/mL (≈ 0.156 µM) | 0.25 µg/mL (≈ 0.624 µM) | 0.0625 µg/mL (≈ 0.156 µM) | 0.0156 µg/mL (≈ 0.039 µM) | 0.25 µg/mL (≈ 0.624 µM) | CCCN(Cc1ccc(C)cc1)CC(O)(Cn1cncn1)c1ccc(F)cc1F (centres undefined)
15 | > 64 µg/mL | 0.0625 µg/mL (≈ 0.134 µM) | 0.25 µg/mL (≈ 0.537 µM) | 0.25 µg/mL (≈ 0.537 µM) | 1 µg/mL (≈ 2.15 µM) | 0.0039 µg/mL (≈ 0.00838 µM) | 0.0625 µg/mL (≈ 0.134 µM) | 0.25 µg/mL (≈ 0.537 µM) | CCCN(Cc1ccccc1Br)CC(O)(Cn1cncn1)c1ccc(F)cc1F (centres undefined)
16 | > 64 µg/mL | 0.0625 µg/mL (≈ 0.134 µM) | 0.25 µg/mL (≈ 0.537 µM) | 0.0625 µg/mL (≈ 0.134 µM) | 0.25 µg/mL (≈ 0.537 µM) | 0.0156 µg/mL (≈ 0.0335 µM) | 0.0625 µg/mL (≈ 0.134 µM) | 0.25 µg/mL (≈ 0.537 µM) | CCCN(Cc1ccc(Br)cc1)CC(O)(Cn1cncn1)c1ccc(F)cc1F (centres undefined)
17 | > 64 µg/mL | 0.0156 µg/mL (≈ 0.039 µM) | 0.25 µg/mL (≈ 0.624 µM) | 0.25 µg/mL (≈ 0.624 µM) | 0.25 µg/mL (≈ 0.624 µM) | 0.0625 µg/mL (≈ 0.156 µM) | 0.0625 µg/mL (≈ 0.156 µM) | 0.25 µg/mL (≈ 0.624 µM) | Cc1ccccc1CN(CC(O)(Cn1cncn1)c1ccc(F)cc1F)C(C)C (centres undefined)
18 | > 64 µg/mL | 1 µg/mL (≈ 2.3 µM) | 1 µg/mL (≈ 2.3 µM) | 1 µg/mL (≈ 2.3 µM) | 1 µg/mL (≈ 2.3 µM) | 0.25 µg/mL (≈ 0.575 µM) | 0.25 µg/mL (≈ 0.575 µM) | 0.25 µg/mL (≈ 0.575 µM) | CCCCN(Cc1cccc(Cl)c1)CC(O)(Cn1cncn1)c1ccc(F)cc1F (centres undefined)
